Reference: ChEMBL document CHEMBL3046016, “Antifeedant and growth inhibitory effects of some neo-clerodane diterpenoids isolated from Clerodendron species (Verbenaceae) on Earias vitella and Spodoptera litura” (2003)

Assays:
Assay type in all cases: functional
Spodoptera litura [1] = assay: Insecticidal activity against third-instar larval stage of Spodoptera litura in compound-treated castor leaves assessed as total larval duration time at 5 ug/cm2 (reference value: 12.4 +/- 0.48 days)
Spodoptera litura [2] = assay: Insecticidal activity against third-instar larval stage of Spodoptera litura in compound-treated castor leaves assessed as larval mortality at 10 ug/cm2 relative to control
Earias vittella [3] = assay: Insecticidal activity against female adult Earias vitella assessed as adult longevity time at 10 ug/cm3 administered through artificial diet containing Abelmoschus esculentus seed powder (reference value: 8.6 +/- 0.48 days)
Spodoptera litura [4] = assay: Insecticidal activity against female adult Spodoptera litura in compound-treated castor leaves assessed as adult longevity time at 10 ug/cm2 (reference value: 10 +/- 0.63 days)
Spodoptera litura [5] = assay: Insecticidal activity against pupal stage of Spodoptera litura in compound-treated castor leaves assessed as pupal weight at 5 ug/cm2 (reference value: 302.4 +/- 5.9 mg)
Earias vittella [6] = assay: Insecticidal activity against third-instar larval stage of Earias vitella assessed as larval mortality at 10 ug/cm3 administered through artificial diet containing Abelmoschus esculentus seed powder (reference value: 4%)
Spodoptera litura [7] = assay: Insecticidal activity against third-instar larval stage of Spodoptera litura in compound-treated castor leaves assessed as larval mortality at 5 ug/cm2 relative to control
Spodoptera litura [8] = assay: Insecticidal activity against pupal stage of Spodoptera litura in compound-treated castor leaves assessed as pupal duration time at 5 ug/cm2 (reference value: 9.2 +/- 0.74 days)
Spodoptera litura [9] = assay: Insecticidal activity against female adult Spodoptera litura in compound-treated castor leaves assessed as adult longevity time at 5 ug/cm2 (reference value: 10 +/- 0.63 days)
Earias vittella [10] = assay: Insecticidal activity against adult Earias vitella assessed as adult deformity at 10 ug/cm3 administered through artificial diet containing Abelmoschus esculentus seed powder (reference value: 4%)
Spodoptera litura [11] = assay: Insecticidal activity against pupal stage of Spodoptera litura in compound-treated castor leaves assessed as pupal duration time at 10 ug/cm2 (reference value: 9.2 +/- 0.74 days)
Earias vittella [12] = assay: Insecticidal activity against third-instar larval stage of Earias vitella assessed as larval mortality at 5 ug/cm3 administered through artificial diet containing Abelmoschus esculentus seed powder (reference value: 4%)
Spodoptera litura [13] = assay: Antifeedant activity against third-instar larval stage of Spodoptera litura in compound-treated castor leaves assessed as decrease in diet consumption at 10 ug/cm2 after 24 hr by no-choice leaf disk assay relative to acetone-treated control; parameters: scale not given: the % may be the effect or the level left
Method in brief: (§1)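 Larvae were reared on castor leaves at 25 ± 2 °C. In a no-choice test, compound in acetone was painted on the abaxial side of castor leaf disks and air-dried. Five freshly molted third-instar larvae, starved 4 h, were placed per Petri dish with wet cotton. There were five replicates. After 24 h, consumed leaf area was read on a leaf area meter. %AF = 100 − (treated/control)×100.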

Spodoptera litura [14] = assay: Antifeedant activity against third-instar larval stage of Spodoptera litura in compound-treated castor leaves assessed as decrease in diet consumption at 5 ug/cm2 after 24 hr by no-choice leaf disk assay relative to acetone-treated control; parameters: scale not given: the % may be the effect or the level left; method in brief: as §1
Spodoptera litura [15] = assay: Insecticidal activity against male adult Spodoptera litura in compound-treated castor leaves assessed as adult longevity time at 10 ug/cm2 (reference value: 9.4 +/- 0.48 days)
Spodoptera litura [16] = assay: Insecticidal activity against male adult Spodoptera litura in compound-treated castor leaves assessed as adult longevity time at 5 ug/cm2 (reference value: 9.4 +/- 0.48 days)
Earias vittella [17] = assay: Insecticidal activity against pupal stage of Earias vitella assessed as pupal weight at 5 ug/cm3 administered through artificial diet containing Abelmoschus esculentus seed powder (reference value: 88.2 +/- 4.01 mg)
Spodoptera litura [18] = assay: Insecticidal activity against adult Spodoptera litura in compound-treated castor leaves assessed as adult emergence at 5 ug/cm2 relative to control
Spodoptera litura [19] = assay: Insecticidal activity against adult Spodoptera litura in compound-treated castor leaves assessed as adult deformity at 5 ug/cm2 relative to control
Spodoptera litura [20] = assay: Insecticidal activity against pupal stage of Spodoptera litura in compound-treated castor leaves assessed as pupal weight at 10 ug/cm2 (reference value: 302.4 +/- 5.9 mg)
Earias vittella [21] = assay: Insecticidal activity against pupal stage of Earias vitella assessed as pupal duration time at 10 ug/cm3 administered through artificial diet containing Abelmoschus esculentus seed powder (reference value: 6.4 +/- 0.21 days)
Earias vittella [22] = assay: Insecticidal activity against pupal stage of Earias vitella assessed as pupal weight at 10 ug/cm3 administered through artificial diet containing Abelmoschus esculentus seed powder (reference value: 88.2 +/- 4.01 mg)
Earias vittella [23] = assay: Insecticidal activity against adult Earias vitella assessed as adult emergence at 10 ug/cm3 administered through artificial diet containing Abelmoschus esculentus seed powder (reference value: 88%)
Earias vittella [24] = assay: Antifeedant activity against third-instar larval stage of Earias vitella assessed as decrease in diet consumption at 10 ug/cm3 administered through artificial diet containing Abelmoschus esculentus seed powder after 24 hr relative to acetone-treated control; parameters: scale not given: the % may be the effect or the level left
Method in brief: (§2)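 Artificial diet was modified Klein medium with bhendi (Abelmoschus esculentus) seed powder in place of alfalfa. Compound in acetone was mixed into bhendi meal 12 h before diet preparation so the solvent evaporated. One 3 g diet cube was given to five freshly molted third-instar larvae in a muslin-covered container. After 24 h the cubes were weighed. %AF = 100 − (treated/control)×100.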

Earias vittella [25] = assay: Insecticidal activity against male adult Earias vitella assessed as adult longevity time at 10 ug/cm3 administered through artificial diet containing Abelmoschus esculentus seed powder (reference value: 8.2 +/- 0.4 days)
Spodoptera litura [26] = assay: Insecticidal activity against pupal stage of Spodoptera litura in compound-treated castor leaves assessed as pupal mortality at 5 ug/cm2 relative to control
Earias vittella [27] = assay: Antifeedant activity against third-instar larval stage of Earias vitella assessed as decrease in diet consumption at 5 ug/cm3 administered through artificial diet containing Abelmoschus esculentus seed powder after 24 hr relative to acetone-treated control; parameters: scale not given: the % may be the effect or the level left; method in brief: as §2
Earias vittella [28] = assay: Insecticidal activity against third-instar larval stage of Earias vitella assessed as total larval duration time at 5 ug/cm3 administered through artificial diet containing Abelmoschus esculentus seed powder (reference value: 8.2 +/- 0.48 days)
Earias vittella [29] = assay: Insecticidal activity against female adult Earias vitella assessed as adult longevity time at 5 ug/cm3 administered through artificial diet containing Abelmoschus esculentus seed powder (reference value: 8.6 +/- 0.48 days)
Spodoptera litura [30] = assay: Insecticidal activity against adult Spodoptera litura in compound-treated castor leaves assessed as adult emergence at 10 ug/cm2 relative to control
Spodoptera litura [31] = assay: Insecticidal activity against third-instar larval stage of Spodoptera litura in compound-treated castor leaves assessed as total larval duration time at 10 ug/cm2 (reference value: 12.4 +/- 0.48 days)
Earias vittella [32] = assay: Insecticidal activity against male adult Earias vitella assessed as adult longevity time at 5 ug/cm3 administered through artificial diet containing Abelmoschus esculentus seed powder (reference value: 8.2 +/- 0.4 days)
Earias vittella [33] = assay: Insecticidal activity against adult Earias vitella assessed as adult deformity at 5 ug/cm3 administered through artificial diet containing Abelmoschus esculentus seed powder (reference value: 4%)
Spodoptera litura [34] = assay: Insecticidal activity against pupal stage of Spodoptera litura in compound-treated castor leaves assessed as pupal mortality at 10 ug/cm2 relative to control
Earias vittella [35] = assay: Insecticidal activity against adult Earias vitella assessed as adult emergence at 5 ug/cm3 administered through artificial diet containing Abelmoschus esculentus seed powder (reference value: 88%)
Earias vittella [36] = assay: Insecticidal activity against pupal stage of Earias vitella assessed as pupal duration time at 5 ug/cm3 administered through artificial diet containing Abelmoschus esculentus seed powder (reference value: 6.4 +/- 0.21 days)
Earias vittella [37] = assay: Insecticidal activity against pupal stage of Earias vitella assessed as pupal mortality at 10 ug/cm3 administered through artificial diet containing Abelmoschus esculentus seed powder (reference value: 8%)
Earias vittella [38] = assay: Insecticidal activity against pupal stage of Earias vitella assessed as pupal mortality at 5 ug/cm3 administered through artificial diet containing Abelmoschus esculentus seed powder (reference value: 8%)
Spodoptera litura [39] = assay: Insecticidal activity against adult Spodoptera litura in compound-treated castor leaves assessed as adult deformity at 10 ug/cm2 relative to control
Earias vittella [40] = assay: Insecticidal activity against third-instar larval stage of Earias vitella assessed as total larval duration time at 10 ug/cm3 administered through artificial diet containing Abelmoschus esculentus seed powder (reference value: 8.2 +/- 0.48 days)

For CC[C@@](C)(OC(C)=O)C(=O)O[C@H]1[C@H](O)C[C@@H]2[C@@](C)([C@@H]3C[C@H]4C=CO[C@H]4O3)[C@H](C)C[C@H](OC(C)=O)[C@@]2(COC(C)=O)[C@@]12CO2 [CLERODENDRIN B], the Time (Spodoptera litura [1]) was 14.5 days, the mortality at 10 µg/cm2 (Spodoptera litura [2]) was 44% and the Time (Earias vittella [3]) was 4.8 days. The Time (Spodoptera litura [4]) was 5.2 days, the Activity (Spodoptera litura [5]) was 240 mg and the mortality (Earias vittella [6]) was 20%. For the same compound, the mortality at 5 µg/cm2 (Spodoptera litura [7]) was 32%, the Time (Spodoptera litura [8]) was 12 days and the Time (Spodoptera litura [9]) was 6.4 days. It also gave an Activity (Earias vittella [10]) of 16%, a Time (Spodoptera litura [11]) of 13 days and a mortality (Earias vittella [12]) of 15%. It also gave an Activity (Spodoptera litura [13]) of 84.9%, an Activity (Spodoptera litura [14]) of 76.5% and a Time (Spodoptera litura [15]) of 6.2 days. The Time (Spodoptera litura [16]) was 6.8 days, the Activity (Earias vittella [17]) was 55 mg and the Activity (Spodoptera litura [18]) was 59.2%. For the same compound, the Activity (Spodoptera litura [19]) was 12%, the Activity (Spodoptera litura [20]) was 220.2 mg and the Time (Earias vittella [21]) was 12.2 days. It also gave an Activity (Earias vittella [22]) of 50.4 mg, an Activity (Earias vittella [23]) of 44% and an Activity (Earias vittella [24]) of 82.14%. For the same compound, the Time (Earias vittella [25]) was 4.6 days, the mortality at 5 µg/cm2 (Spodoptera litura [26]) was 29.4% and the Activity (Earias vittella [27]) was 74.85%. The Time (Earias vittella [28]) was 10.6 days, the Time (Earias vittella [29]) was 5.8 days and the Activity (Spodoptera litura [30]) was 46.4%. The Time (Spodoptera litura [31]) was 15.8 days, the Time (Earias vittella [32]) was 5.4 days and the Activity (Earias vittella [33]) was 8%. For the same compound, the mortality at 10 µg/cm2 (Spodoptera litura [34]) was 37%, the Activity (Earias vittella [35]) was 52.5% and the Time (Earias vittella [36]) was 10 days. The mortality (Earias vittella [37]) was 42.5%, the mortality (Earias vittella [38]) was 40% and the Activity (Spodoptera litura [39]) was 16.8%. The Time (Earias vittella [40]) was 11.2 days.
With CC(=O)OC[C@@]12[C@@H](OC(C)=O)C[C@@H](C)[C@](C)([C@@H]3C[C@H]4C=CO[C@H]4O3)[C@H]1C[C@@H](O)[C@H](OC(=O)C(C)(C)OC(C)=O)[C@]21CO1 [CLERODENDRIN C] the Time (Spodoptera litura [1]) was 12.5 days, the mortality at 10 µg/cm2 (Spodoptera litura [2]) was 14% and the Time (Earias vittella [3]) was 7.2 days. For the same compound, the Time (Spodoptera litura [4]) was 8.2 days, the Activity (Spodoptera litura [5]) was 289.8 mg and the mortality (Earias vittella [6]) was 8%. It also gave a mortality at 5 µg/cm2 (Spodoptera litura [7]) of 12.5%, a Time (Spodoptera litura [8]) of 10 days and a Time (Spodoptera litura [9]) of 8.9 days. The Activity (Earias vittella [10]) was 8%, the Time (Spodoptera litura [11]) was 10.6 days and the mortality (Earias vittella [12]) was 4%. It also gave an Activity (Spodoptera litura [13]) of 65%, an Activity (Spodoptera litura [14]) of 56% and a Time (Spodoptera litura [15]) of 8.5 days. It also gave a Time (Spodoptera litura [16]) of 9.2 days, an Activity (Earias vittella [17]) of 69 mg and an Activity (Spodoptera litura [18]) of 76%. The Activity (Spodoptera litura [19]) was 4%, the Activity (Spodoptera litura [20]) was 282.2 mg and the Time (Earias vittella [21]) was 7.8 days. It also gave an Activity (Earias vittella [22]) of 66.2 mg, an Activity (Earias vittella [23]) of 70.5% and an Activity (Earias vittella [24]) of 41.54%. The Time (Earias vittella [25]) was 6.8 days, the mortality at 5 µg/cm2 (Spodoptera litura [26]) was 20.2% and the Activity (Earias vittella [27]) was 31%. The Time (Earias vittella [28]) was 8.4 days, the Time (Earias vittella [29]) was 7.6 days and the Activity (Spodoptera litura [30]) was 69.6%. The Time (Spodoptera litura [31]) was 12.5 days, the Time (Earias vittella [32]) was 7 days and the Activity (Earias vittella [33]) was 4%. For the same compound, the mortality at 10 µg/cm2 (Spodoptera litura [34]) was 22.7%, the Activity (Earias vittella [35]) was 76% and the Time (Earias vittella [36]) was 7.2 days. For the same compound, the mortality (Earias vittella [37]) was 22.5%, the mortality (Earias vittella [38]) was 20% and the Activity (Spodoptera litura [39]) was 8%. For the same compound, the Time (Earias vittella [40]) was 8.2 days.
